In ChEMBL document CHEMBL1154369, “Betulin-derived compounds as inhibitors of alphavirus replication” (J Nat Prod, 2009):

Experiments:
[1] = Cytotoxicity against human HuH7 cells assessed as cell viability at 50 uM after 24 hrs
[2] = system: Semliki Forest virus; assay: Antiviral activity against SFV infected in BHK cells assessed as surviving virus fraction at 50 uM after 14 hrs by luciferase reporter gene assay; format: functional; parameters: scale not given here
[3] = system: Semliki Forest virus; assay: Antiviral activity against SFV infected in BHK cells after 14 hrs by luciferase reporter gene assay; format: functional, organism-based
Method in brief: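 SFV-Rluc reporter virus from infectious cDNA clone; BHK-21 cells infected at low multiplicity (0.001 PFU/cell) and incubated 14 h, spanning over 2 infectious cycles. Serial dilutions of each derivative tested. Luciferase read-out as surviving virus fraction. IC50 from a sigmoidal dose-response fit; means ± SD, n = 6. 3′-Amino-3′-deoxyadenosine (20 µM) served as screen positive control.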

[4] = Cytotoxicity against human HuH7 cells assessed as cell viability at 500 uM after 24 hrs; format: cell-based, Huh-7; settings: read-out: Activity
Method in brief: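 Huh-7 human hepatocellular carcinoma cells exposed 24 h to derivative at 500 µM in an extended cytotoxicity analysis. Viability measured as intracellular ATP content and reported as surviving fraction.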

SMILES | viability at 24 h, 50 µM [1] [%] | Activity [2] [%] | IC50 ([3]; read-out: IC50) [µM] | IC50 ([3]; read-out: pIC50 (converted)) [µM] | viability at 24 h, 500 µM [4] [%]
CC(C)[C@@]12CC[C@]3(COC(=O)c4ccccc4)CC[C@]4(C)C(=C31)[C@H](C[C@@H]1[C@@]3(C)CC[C@H](OC(=O)c5ccccc5)C(C)(C)[C@@H]3CC[C@]14C)n1c(=O)n(C)c(=O)n12 | 108 | 22 |  |  | 
C=C(C)[C@@H]1CC[C@]2(COS(C)(=O)=O)CC[C@]3(C)[C@H](CC[C@@H]4[C@@]5(C)CC[C@H](OC(C)=O)C(C)(C)[C@@H]5CC[C@]43C)[C@@H]12 | 99 | 46 |  |  | 
C=C(C)[C@@H]1CC[C@]2(COC(=O)COc3cc(C(C)C)ccc3C)CC[C@]3(C)[C@H](CC[C@@H]4[C@@]5(C)CC[C@H](O)C(C)(C)[C@@H]5CC[C@]43C)[C@@H]12 | 103 | 80 |  |  | 
C=C(C)[C@@H]1CC[C@]2(COC(C)=O)CC[C@]3(C)[C@H](CC[C@@H]4[C@@]5(C)CC=CC(C)(C)[C@@H]5CC[C@]43C)[C@@H]12 | 95 | 98 |  |  | 
C=C(C)[C@@H]1CC[C@]2(CO)CC[C@]3(C)[C@H](CC[C@@H]4[C@@]5(C)CC=CC(C)(C)[C@@H]5CC[C@]43C)[C@@H]12 | 85 | 121 |  |  | 
C=C(C)[C@@H]1CC[C@]2(C(=O)Oc3ccc(C=O)cc3OC)CC[C@]3(C)[C@H](CC[C@@H]4[C@@]5(C)CCC(=O)C(C)(C)C5CC[C@]43C)[C@@H]12 (some centres undefined) [VANILLINYL BETULONATE] | 89 | 43 |  |  | 
C=C(C)[C@@H]1CC[C@]2(/C=N/O)CC[C@]3(C)[C@H](CC[C@@H]4[C@@]5(C)CC/C(=N\O)C(C)(C)[C@@H]5CC[C@]43C)[C@@H]12 [BETULIN-3,28-DIOXIME] | 80 | 121 |  |  | 
CC(C)[C@@]12CC[C@]3(COC(=O)C4CCCCC4)CC[C@]4(C)C(=C31)[C@H](C[C@@H]1[C@@]3(C)CC[C@H](OC(=O)C5CCCCC5)C(C)(C)[C@@H]3CC[C@]14C)n1c(=O)n(C(C)(C)C)c(=O)n12 | 83 | 40 |  |  | 
C=C(C)[C@@H]1CC[C@]2(C#N)CC[C@]3(C)[C@H](CC[C@@H]4[C@@]5(C)CC/C(=N\OC(C)=O)C(C)(C)[C@@H]5CC[C@]43C)[C@@H]12 | 85 | 73 |  |  | 
CC(=O)OC[C@]12CC[C@]3(C(C)C)C1=C1[C@H](C[C@@H]4[C@@]5(C)CC[C@H](OC(C)=O)C(C)(C)[C@@H]5CC[C@@]4(C)[C@]1(C)CC2)n1c(=O)n(-c2ccc(F)cc2)c(=O)n13 | 95 | 64 |  |  | 
CC(=O)OC[C@]12CC[C@]3(C(C)C)C1=C1[C@H](C[C@@H]4[C@@]5(C)CC[C@H](OC(C)=O)C(C)(C)[C@@H]5CC[C@@]4(C)[C@]1(C)CC2)n1c(=O)n(-c2ccc4c(c2)CCC4)c(=O)n13 | 93 | 81 |  |  | 
C=C(C)[C@@H]1CC[C@]2(COC(=O)/C=C/c3ccccc3)CC[C@]3(C)[C@H](CC[C@@H]4[C@@]5(C)CC[C@H](O)C(C)(C)[C@@H]5CC[C@]43C)[C@@H]12 | 96 | 111 |  |  | 
C=C(C)[C@@H]1CC[C@]2(COC(=O)c3ccccc3NC(C)=O)CC[C@]3(C)[C@H](CC[C@@H]4[C@@]5(C)CC[C@H](O)C(C)(C)[C@@H]5CC[C@]43C)[C@@H]12 | 94 | 82 |  |  | 
C=C(C)[C@@H]1CC[C@]2(C#N)CC[C@]3(C)[C@H](CC[C@@H]4[C@@]5(C)CC[C@H](OC(C)=O)C(C)(C)[C@@H]5CC[C@]43C)[C@@H]12 | 69 | 60 |  |  | 
CC(C)[C@@]12CC[C@]3(COC(=O)C4CCCCC4)CC[C@]4(C)C(=C31)[C@H](C[C@@H]1[C@@]3(C)CC[C@H](OC(=O)C5CCCCC5)C(C)(C)[C@@H]3CC[C@]14C)n1c(=O)n(C)c(=O)n12 | 97 | 44 |  |  | 
C=C(C)[C@@H]1CC[C@]2(/C=N/O)CC[C@]3(C)[C@H](CC[C@@H]4[C@@]5(C)CC[C@H](O)C(C)(C)[C@@H]5CC[C@]43C)[C@@H]12 | 82 | 55 |  |  | 

SMILES | viability at 24 h, 50 µM [1] [%] | Activity [2] [%] | IC50 ([3]; read-out: IC50) [µM] | IC50 ([3]; read-out: pIC50 (converted)) [µM] | viability at 24 h, 500 µM [4] [%]
CC(C)[C@@]12CC[C@]3(COC(=O)c4ccccc4)CC[C@]4(C)C(=C31)[C@H](C[C@@H]1[C@@]3(C)CC[C@H](OC(=O)c5ccccc5)C(C)(C)[C@@H]3CC[C@]14C)n1c(=O)n(-c3ccccc3)c(=O)n12 | 88 | 50 |  |  | 
C=C(C)[C@@H]1CC[C@]2(COC(=O)CCC(C)=O)CC[C@]3(C)[C@H](CC[C@@H]4[C@@]5(C)CC[C@H](OC(=O)CCC(C)=O)C(C)(C)[C@@H]5CC[C@]43C)[C@@H]12 | 109 | 74 |  |  | 
CCCC(=O)OC[C@]12CC[C@]3(C(C)C)C1=C1[C@H](C[C@@H]4[C@@]5(C)CC[C@H](OC(=O)CCC)C(C)(C)[C@@H]5CC[C@@]4(C)[C@]1(C)CC2)n1c(=O)n(C)c(=O)n13 | 93 | 18 | 30.1 | 30.2 | 
C=C(C)[C@@H]1CC[C@]2(C(=O)OC)CC[C@]3(C)[C@H](CC[C@@H]4[C@@]5(C)CC[C@H](O)C(C)(C)[C@@H]5CC[C@]43C)[C@@H]12 [METHYL BETULINATE] | 1 | 68 |  |  | 
C=C(C)[C@@H]1CC[C@]2(COC(=O)CBr)CC[C@]3(C)[C@H](CC[C@@H]4[C@@]5(C)CC[C@H](O)C(C)(C)[C@@H]5CC[C@]43C)[C@@H]12 | 11 | 125 |  |  | 
C=C(C)[C@@H]1CC[C@]2(COC(=O)c3cccnc3)CC[C@]3(C)[C@H](CC[C@@H]4[C@@]5(C)CC[C@H](O)C(C)(C)[C@@H]5CC[C@]43C)[C@@H]12 | 94 | 43 |  |  | 
C=C(C)[C@@H]1CC[C@]2(C(=O)N[C@@H](CC(=O)OC)C(=O)OC)CC[C@]3(C)[C@H](CC[C@@H]4[C@@]5(C)CCC(=O)C(C)(C)[C@@H]5CC[C@]43C)[C@@H]12 | 30 | 40 |  |  | 
COc1cccc(-n2c(=O)n3n(c2=O)[C@]2(C(C)C)CC[C@]4(COC(C)=O)CC[C@]5(C)C(=C42)[C@@H]3C[C@@H]2[C@@]3(C)CC[C@H](OC(C)=O)C(C)(C)[C@@H]3CC[C@]25C)c1 | 93 | 121 |  |  | 
CC(C)C(=O)OC[C@]12CC[C@]3(C(C)C)C1=C1[C@H](C[C@@H]4[C@@]5(C)CC[C@H](OC(=O)C(C)C)C(C)(C)[C@@H]5CC[C@@]4(C)[C@]1(C)CC2)n1c(=O)n(C)c(=O)n13 | 106 | 24 |  |  | > 80
CCn1c(=O)n2n(c1=O)[C@]1(C(C)C)CC[C@]3(COC(C)=O)CC[C@]4(C)C(=C31)[C@@H]2C[C@@H]1[C@@]2(C)CC[C@H](OC(C)=O)C(C)(C)[C@@H]2CC[C@]14C | 40 | 24 |  |  | 
CC(C)[C@@]12CC[C@]3(CO)CC[C@]4(C)C(=C31)[C@H](C[C@@H]1[C@@]3(C)CC[C@H](O)C(C)(C)[C@@H]3CC[C@]14C)n1c(=O)n(-c3ccccc3)c(=O)n12 | 85 | 73 |  |  | 
C=C(C)[C@@H]1CC[C@]2(C=O)CC[C@]3(C)[C@H](CC[C@@H]4[C@@]5(C)CC[C@H](O)C(C)(C)[C@@H]5CC[C@]43C)[C@@H]12 [BETULINALDEHYDE] | 0 | 1 |  |  | 
C=C(C)[C@@H]1CC[C@]2(COC(=O)C3C(C=C(C)C)C3(C)C)CC[C@]3(C)[C@H](CC[C@@H]4[C@@]5(C)CC[C@H](O)C(C)(C)[C@@H]5CC[C@]43C)[C@@H]12 (some centres undefined) | 90 | 95 |  |  | 
C=C(C)[C@@H]1CC[C@]2(C(=O)OC)CC[C@]3(C)[C@H](CC[C@@H]4[C@@]5(C)CCC(=O)C(C)(C)[C@@H]5CC[C@]43C)[C@@H]12 [METHYL BETULONATE] | 83 | 71 |  |  | 
CCC(=O)OC[C@]12CC[C@]3(C(C)C)C1=C1[C@H](C[C@@H]4[C@@]5(C)CC[C@H](OC(=O)CC)C(C)(C)[C@@H]5CC[C@@]4(C)[C@]1(C)CC2)n1c(=O)n(C)c(=O)n13 | 75 | 21 |  |  | 
C=C(C)[C@@H]1CC[C@]2(COC(C)=O)CC[C@]3(C)[C@H](CC[C@@H]4[C@@]5(C)CC[C@H](OC(C)=O)C(C)(C)[C@@H]5CC[C@]43C)[C@@H]12 [BETULIN DIACETATE] | 97 | 21 | 9.1 | 9.12 | 
